# GalR3 antag: GalR3 antagonists in HEK293 cells, primary screen, cell-based, fluorescence readout | Galanin receptor type 3 (Homo sapiens), O60755 | HEK293 GalR3-CNG cAMP membrane potential fluorescence; galR3 body fused to GalR1 C-terminus | inhibition, % at 3 µM | hit rate 0.44% among 360,000 | AID 651719, 2012;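 active means inhibition above the screen-wide average plus 3 SD, cut at about 13% in these data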;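 further: forskolin and galanin both at EC90 stimulate the cells; cAMP rise reported by CNG channel membrane potential dye signal; 0% = forskolin plus galanin with DMSO and 100% = forskolin alone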
# Target sequence (O60755 1-299 limits assumed): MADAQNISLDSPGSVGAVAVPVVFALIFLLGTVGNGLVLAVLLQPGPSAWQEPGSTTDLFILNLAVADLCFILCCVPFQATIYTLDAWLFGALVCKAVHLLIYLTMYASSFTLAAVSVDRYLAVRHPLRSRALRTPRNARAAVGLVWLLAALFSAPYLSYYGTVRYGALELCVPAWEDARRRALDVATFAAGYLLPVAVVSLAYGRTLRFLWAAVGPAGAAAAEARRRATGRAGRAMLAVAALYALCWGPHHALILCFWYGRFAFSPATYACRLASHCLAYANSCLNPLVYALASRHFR
# bovine MsrA act: bovine MsrA enzyme activators, primary screen, biochemical, absorbance, HTS | Methionine sulfoxide reductase A (Bos taurus) | purified bovine MsrA, absorbance read-out | activation, % at 10.6 µM | hit rate 0.3% among 360,000; in the data active means activation above about 7.5%;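 further: 0% = vehicle and 100% = reference activator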
# NR2E3 ag-1: NR2E3 agonists in two-hybrid cells, primary screen, cell-based, luminescence, CHO-S, Gal4-NCOR/VP16-NR2E3 | hit rate 0.35% among 360,000 | luciferase | inhibition of corepressor binding, % at 3.98 µM | AID 602229, 2012;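 active means inhibition above the mean of all tested compounds plus 3 SD, cut at about 70% in these data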;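 further: 0% = DMSO with NR2E3 transfected cells and 100% = cells lacking NR2E3 construct; higher means lower luciferase signal from less NR2E3 corepressor binding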
# NadD inh: inhibitors of S. aureus NadD, primary screen, biochemical, colorimetric, uHTS | purified NadD enzyme, colorimetric absorbance read-out | inhibition, % at 20 µM | hit rate 0.78% among 360,000 | AID 602399, 2012; in the data active means inhibition above about 26%
# MsrA inh: bovine MsrA enzyme inhibitors, primary screen, biochemical, absorbance, HTS; Methionine sulfoxide reductase A (Bos taurus); purified bovine MsrA, absorbance read-out; inhibition, % at 15.5 µM; hit rate 0.75% among 360,000; in the data active means inhibition above about 4.5%;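 further: 0% = vehicle wells with enzyme and 100% = reference inhibitor wells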
# NR2E3 ag-2: inhibitors of NR2E3-RetCOR corepressor binding, primary screen, NR2E3 agonist project, biochemical, TR-FRET, GST-NR2E3, biotin-RetCOR; hit rate 0.12% among 320,000; AID 2300, 2010; Photoreceptor-specific nuclear receptor (Homo sapiens), Q9Y5X4; 1536-well; inhibition of corepressor binding, % at 4.78 µM;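 active means percent inhibition above the cutoff of mean plus 3 SD of all tested compounds, set per screening campaign, cut at about 20% in these data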;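 further: 0% = DMSO wells and 100% = biotin wells as full block of FRET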
#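 Material: NR2E3–RetCOR corepressor complex | Quantity: 1.35 nM GST-tagged NR2E3 final | Schedule: 5 h at 4 °C | Replication: Singlicate compound wells | Reagent: RetCOR corepressor, biotinylated, 7 nM | Controls: Biotin wells as high control, 0.6% DMSO wells as low control | Signal: TR-FRET, Eu(K)-anti-GST donor, streptavidin-D2 acceptor, ex 340, em 617/671 nm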
# MsrA activ conf: bovine MsrA activators, retest, confirmation, biochemical, absorbance, HTS. activation, % at 10.6 µM. purified bovine MsrA, absorbance read-out. hit rate 12% among 1,000. shares compounds with bovine MsrA act; in the data active means activation above about 4%;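 further: enzyme coupled to thioredoxin and thioredoxin reductase with NADPH; 0% = vehicle wells and 100% = reference activator wells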
# Active calls of the source: *; · = not tested or not shown. A selection: hits, their analogues and other compounds. The true share with any hit is near 2.5%.
SMILES,GalR3 antag,bovine MsrA act,NR2E3 ag-1,NadD inh,MsrA inh,NR2E3 ag-2,MsrA activ conf
O=C(NC(=O)c1cccc(F)c1)OC[C@@H]1CCCN2CCCC[C@H]12,2,8.8*,-14,-2,-1,2,-2
CCOC(=O)c1sc(=S)n(-c2ccccc2)c1SC,-1,9.2*,2,-1,3,3,-5
CC1=C(C)CS(=O)N(c2ccc(S(N)(=O)=O)cc2)C1 (stereo unspecified),-3,7.8*,-14,4,-1,-1,-3
O=C1c2ccccc2-c2nnc(-c3ccccc3)cc21,-2,9.4*,-120,-2,0,1,4.0*
Cc1nnc(NC(=O)CSc2n[nH]c(-c3ccccc3C)n2)s1,-5,-3,-16,2,0,1,·
CCCC(=O)NC(c1cccs1)c1cc([N+](=O)[O-])c2cccnc2c1O (stereo unspecified),-6,-6,16,13,-1,-2,·
CN(Cc1ccccc1)C(=O)c1csc([C@@H]2O[C@H](CO)[C@H](O)[C@H](O)[C@H]2O)n1,-7,14*,11,0,0,·,-1
O=C(COc1ccccc1Cl)c1ccc2c(c1)CCCC2,-3,8.3*,-169,4,-1,1,-3
COc1ccc(C2CC(c3ccccc3)=NN2C(=O)COC(=O)CNC(=O)c2ccccc2)cc1 (stereo unspecified),1,-4,4,-13,0,4,·
O=C(NCc1cccs1)c1cc(-c2ccccc2)nc2ccccc12,-10,2,-6,0,2,0,·
COC(=O)CSc1nc(C)cc(C)n1,-1,-1,-15,7,0,5,·
O=C1C(Cc2ccccc2)Nc2ncnc(N3CCN(c4ccccc4)CC3)c2N1Cc1ccccc1 (stereo unspecified),-2,-4,23,15,2,0,·
O=C(Nc1ccc(C(=O)O)cc1)/C(=C\c1ccc(F)cc1)NC(=O)c1ccco1,-8,-1,11,6,0,2,·
Cc1ccc(C)c2nc3sc(C(=O)N4CCOCC4)c(N)c3cc12,-6,8.8*,-129,-2,2,3,4.9*
CCc1ccc(N2C(=O)Cc3c2nc(N)c(C#N)c3N)cc1,-4,-6,-56,7,3,3,·
CC1(C)Oc2ccc3ccc(=O)oc3c2/C(=C/Nc2ccc(O)cc2)C1=O,-6,-3,10,-6,-1,-2,·
Cc1ccc2[nH]c3c(c2c1)CN(C(=O)CN1CCN(c2ccccn2)CC1)CC3,0,10*,-14,1,-1,2,4.0*
CC(C)COC(=O)c1ccc(N2C(=O)c3ccccc3C2=O)cc1,-3,7.9*,-14,-8,-1,2,5.5*
COC(=O)c1ccccc1NC(=S)NC(C)=O,-1,-1,3,1,0,0,·
c1cc(SSc2ccncc2)ccn1,-9,10*,9,13,2,1,-2
CCCCCn1cnc2sc(CC)cc2c1=O,-2,14*,-145,-16,-1,0,3
CCOc1cc(N2CCOCC2)c(OCC)cc1NC(=O)c1cc(C)cc(C)c1,4,-4,4,-1,3,-1,·
O=C(Nc1ccccc1C(=O)O)c1cccc(C(=O)Nc2ccccc2C(=O)O)c1,-12,-5,-11,-2,1,4,·
COCc1cc(=O)[nH]c(=S)[nH]1,-7,9.9*,-11,2,1,-3,5.0*
Cc1cccc2sc(NC(=O)CCNS(=O)(=O)c3cccc4nonc34)nc12,-4,-8,6,-8,0,4,·
SMILES,GalR3 antag,bovine MsrA act,NR2E3 ag-1,NadD inh,MsrA inh,NR2E3 ag-2,MsrA activ conf
Cc1ccc2c(c1)S/C(=C\c1cccc[n+]1C)N2CCO,-9,-3,-11,9,-1,-2,·
O=C(COC(=O)Cc1ccccc1F)Nc1ccc2c(c1)OCCO2,1,11*,-51,-7,-1,3,-2
CCNC(=O)N(C)c1nncnc1C(=O)NC,0,21*,-4,-6,-1,·,-2
CC(=O)Nc1ccc(N(C(=O)CNC(=O)c2ccco2)C(C(=O)NCc2ccco2)c2ccccc2)cc1 (stereo unspecified),3,-7,-10,-8,-1,2,·
Cc1ccc(S(=O)(=O)N(C)C)cc1NC(=O)c1cc(-c2ccncc2)nc2ccccc12,1,0,0,18,0,·,·
COC(=O)[C@H](NC(=O)c1cc(-c2ccccc2)nc2ccccc12)c1ccccc1,1,9.4*,-17,-1,1,3,0
COc1ccc(-c2csc(/C(C#N)=C/Nc3cc4oc5ccccc5c4cc3OC)n2)cc1,-2,13*,-9,26,0,1,0
COc1ccccc1C(=O)OCC(=O)NC(=O)NC1CCCC1,-4,-1,-12,0,0,2,·
O=C(COc1ccccc1)NC1CCCN(Cc2ccccc2F)C1 (stereo unspecified),-1,-5,-2,2,0,4,·
CCOc1ccc2oc(C(=O)OCC(=O)N3C(C)CCCC3C)c(C)c2c1 (stereo unspecified),-8,8.7*,-47,-7,1,5,-1
CC(=O)NC1(C(F)(F)F)C(=O)Nc2c1c(=O)n(C)c(=O)n2C (stereo unspecified),-2,-7,-10,0,-2,0,·
COc1cc(OC)cc(-c2nc3ccccc3s2)c1,-8,0,-109,-11,-1,2,·
CC(=O)c1sc(NC(=O)c2ccccc2F)nc1-c1ccccc1,3,-6,-111,-6,2,9,·
O=C(Oc1oc(-c2ccco2)nc1C=Nc1ccccc1)c1ccoc1,-1,-2,-20,-2,0,3,·
O=C(Nc1ccccc1)Nc1nnc(-c2ccccc2)s1,-6,-4,-57,0,1,-1,·
C[C@@H](CSc1ccccc1)CN1CC[C@H](C(C)(C)C)CCC1=O,-5,8.2*,-49,-7,1,2,-1
